Series [1] deals with HepG2. Nature of the series: Cytotoxicity against human HepG2 cells assessed as cell viability at 0.67 ug/ml after 4 hrs by MTT assay relative to control. The series is classed as functional. Conditions: HepG2, 4 h, read-out: Activity. In outline: (§1)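 HepG2 seeded at 1 × 10^5 cells/well in phenol red-free MEM, grown 24 h, then exposed 4 h to eight concentrations (dissolved in MEM; 2% Triton X100 positive control). MTT 1 mg/mL added for 2 h at 37 °C, formazan dissolved in 2-propanol, A570 minus A650. Viability as % of untreated controls; three independent experiments, mean ± SEM.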

For series [2], the system named is HepG2. Nature of the series: Cytotoxicity against human HepG2 cells assessed as cell viability at 21.14 ug/ml after 4 hrs by trypan blue dye exclusion assay relative to control. The series is classed as functional. Conditions: HepG2, 4 h, read-out: Activity. In outline:
(§2)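 Cells seeded at 5 × 10^5/well, grown 24 h, then exposed 4 h to the three highest MTT-tested concentrations. Trypan blue exclusion read on an automated cell counter, unstained cells counted as viable. Viability as % of total cells; three independent experiments, mean ± SEM.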

Series [3] relates to HepG2. Nature of the series: Cytotoxicity against human HepG2 cells assessed as cell viability at 2.64 ug/ml after 4 hrs by MTT assay relative to control. Conditions: HepG2, 4 h, read-out: Activity. Type of series: functional. In outline:
as §1

Series [4] concerns HepG2. Kind of series: Cytotoxicity against human HepG2 cells assessed as cell viability at 42.28 ug/ml after 4 hrs by AO/DAPI double staining relative to control. The series is classed as functional. Conditions: HepG2, 4 h, read-out: Activity. Put shortly: (§3)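 Cells seeded at 5 × 10^5/well, grown 24 h, exposed 4 h to the three highest MTT-tested concentrations. Cell suspension loaded into cassettes coated with acridine orange (all cells) and DAPI (nonviable cells), then counted by automated fluorescence image analysis. Viability as % of total cells; three independent experiments, mean ± SEM.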

The test system of series [5] is HepG2. Nature of the series: Genotoxicity in human HepG2 cells assessed as DNA strand-breakage at 84.55 ug/ml after 4 hrs by alkaline comet assay. Conditions: hepg2, 4 h.
The test system of series [6] is HepG2. Nature of the series: Cytotoxicity against human HepG2 cells assessed as cell viability at 84.55 ug/ml after 4 hrs by MTT assay relative to control. The series is classed as functional. To be noted: HepG2, 4 h, read-out: Activity. In outline: as §1
Series [7] has as its system HepG2. Nature of the series: Genotoxicity in human HepG2 cells assessed as DNA strand-breakage at 42.28 ug/ml after 4 hrs by alkaline comet assay. Conditions: hepg2, 4 h.
Series [8] has as its system HepG2. Kind of series: Cytotoxicity against human HepG2 cells assessed as cell viability at 21.14 ug/ml after 4 hrs by MTT assay relative to control. Type of series: functional. Conditions: HepG2, 4 h, read-out: Activity. In outline:
as §1

In series [9] the test system is HepG2. Kind of series: Genotoxicity in human HepG2 cells assessed as DNA strand-breakage at 21.14 ug/ml after 4 hrs by alkaline comet assay. To be noted: hepg2, 4 h.
The test system of series [10] is HepG2. Kind of series: Cytotoxicity against human HepG2 cells assessed as cell viability at 21.14 ug/ml after 4 hrs by AO/DAPI double staining relative to control. The series is classed as functional. To be noted: HepG2, 4 h, read-out: Activity. In outline: as §3
The subject of series [11] is HepG2. Nature of the series: Cytotoxicity against human HepG2 cells assessed as cell viability at 1.32 ug/ml after 4 hrs by MTT assay relative to control. Type of series: functional. To be noted: HepG2, 4 h, read-out: Activity. Put shortly:
as §1

Series [12] has as its system HepG2. Kind of series: Induction of late apoptosis in human HepG2 cells assessed as induction of DNA fragmentation at 84.55 ug/ml after 4 hrs by […] relative to control. Type of series: functional. In outline: (§4)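 Cells seeded 48 h before a 4 h exposure; 1 μM staurosporine positive control. Cells permeabilized with ethanol, washed to remove low-molecular-weight DNA, stained with DAPI, and DNA content read by automated image cytometry. Result as % sub-G1 cells below a manually set G1/G0 peak. Three independent experiments, mean ± SEM.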

For series [13], the system named is HepG2. Kind of series: Cytotoxicity against human HepG2 cells assessed as cell viability at 10.57 ug/ml after 4 hrs by MTT assay relative to control. Type of series: functional. To be noted: HepG2, 4 h, read-out: Activity. Put shortly:
as §1

Series [14] concerns HepG2. Nature of the series: Induction of early apoptosis in human HepG2 cells assessed as decrease mitochondrial membrane potential at 21.14 ug/ml after 4 hrs by JC-1 staining relative to control. Type of series: functional. Also noted: scale not given: the % may be the effect or the level left. Put shortly:
(§5)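 Cells seeded 48 h before a 4 h exposure; 0.5 μM valinomycin for 4 h as depolarizing positive control. Stained with JC-1 plus DAPI (necrotic cells), read by automated fluorescence image cytometry. Depolarization seen as a fall in red/green ratio; gated as % depolarized cells. Three independent experiments, mean ± SEM.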

The subject of series [15] is HepG2. Nature of the series: Induction of early apoptosis in human HepG2 cells assessed as decrease mitochondrial membrane potential at 84.55 ug/ml after 4 hrs by JC-1 staining relative to control. The series is classed as functional. Details: scale not given: the % may be the effect or the level left. In outline: as §5
Series [16] concerns HepG2. Nature of the series: Induction of late apoptosis in human HepG2 cells assessed as induction of DNA fragmentation at 21.14 ug/ml after 4 hrs by […] relative to control. The series is classed as functional. Put shortly: as §4
In series [17] the test system is HepG2. Kind of series: Cytotoxicity against human HepG2 cells assessed as cell viability at 42.28 ug/ml after 4 hrs by MTT assay relative to control. The series is classed as functional. Conditions: HepG2, 4 h, read-out: Activity. Put shortly:
as §1

The test system of series [18] is HepG2. Nature of the series: Cytotoxicity against human HepG2 cells assessed as cell viability at 84.55 ug/ml after 4 hrs by AO/DAPI double staining relative to control. Type of series: functional. To be noted: HepG2, 4 h, read-out: Activity. In outline:
as §3

The test system of series [19] is HepG2. Nature of the series: Induction of early apoptosis in human HepG2 cells assessed as decrease mitochondrial membrane potential at 42.28 ug/ml after 4 hrs by JC-1 staining relative to control. Type of series: functional. Also noted: scale not given: the % may be the effect or the level left. Put shortly: as §5
Series [20] deals with HepG2. Nature of the series: Cytotoxicity against human HepG2 cells assessed as cell viability at 42.28 ug/ml after 4 hrs by trypan blue dye exclusion assay relative to control. The series is classed as functional. To be noted: HepG2, 4 h, read-out: Activity. Put shortly:
as §2

Series [21] has as its system HepG2. Kind of series: Induction of late apoptosis in human HepG2 cells assessed as induction of DNA fragmentation at 42.28 ug/ml after 4 hrs by […] relative to control. The series is classed as functional. In outline:
as §4

The subject of series [22] is HepG2. Kind of series: Cytotoxicity against human HepG2 cells assessed as cell viability at 84.55 ug/ml after 4 hrs by trypan blue dye exclusion assay relative to control. The series is classed as functional. To be noted: HepG2, 4 h, read-out: Activity. Put shortly:
as §2

The test system of series [23] is HepG2. Kind of series: Cytotoxicity against human HepG2 cells assessed as cell viability at 5.28 ug/ml after 4 hrs by MTT assay relative to control. The series is classed as functional. To be noted: HepG2, 4 h, read-out: Activity. Put shortly:
as §1

The test system of series [24] is HepG2. Nature of the series: Induction of late apoptosis in human HepG2 cells assessed as induction of DNA fragmentation at 1 uM after 4 hrs by […] relative to control. The series is classed as functional. In outline:
as §4

For series [25], the system named is HepG2. Kind of series: Induction of early apoptosis in human HepG2 cells assessed as decrease mitochondrial membrane potential at 0.5 uM after 4 hrs by JC-1 staining relative to control. Type of series: functional. Also noted: scale not given: the % may be the effect or the level left. Put shortly:
as §5

Drawing on ChEMBL document CHEMBL3232976, “Investigation of the cytotoxic, genotoxic, and apoptosis-inducing effects of estragole isolated from fennel (Foeniculum vulgare)” (J Nat Prod, 2014), this text covers viability and Activity for three compounds.

Turning to `C=CCc1ccc(OC)cc1` [ESTRAGOLE], in the series on HepG2 [1], the viability at 0.67 µg/mL is 106%. Besides, the values for the viability at 21.14 µg/mL with HepG2 [2], in the series with HepG2 [8] and in the series on HepG2 [10] were 92.7%, 110% and 90.9%, respectively. Further, the viability at 2.64 µg/mL in the series on HepG2 [3] was determined as 101%. Further, the viability at 42.28 µg/mL with HepG2 [4] was 91.7%; with HepG2 [17], 108%; in the series with HepG2 [20] it was 93.3%. Besides, the Activity entry in the series with HepG2 [5] was “Non-toxic”; in the series on HepG2 [7], “Non-toxic”; in the series with HepG2 [9] it was “Non-toxic”; in the series on HepG2 [12], 4.9%; in the series with HepG2 [14] it was 15.9%; with HepG2 [15], 13.2%. Moreover, the Activity is 3.4% in the series on HepG2 [16], 12.3% with HepG2 [19] and 3.7% in the series on HepG2 [21]. The viability at 84.55 µg/mL in the series with HepG2 [6] came out at 103%; in the series with HepG2 [18], 90.2%; in the series on HepG2 [22], 85%. Besides, in the series with HepG2 [11], the viability at 1.32 µg/mL came out at 94.8%. The viability at 10.57 µg/mL with HepG2 [13] came to 117%. The viability at 5.28 µg/mL with HepG2 [23] was found to be 104%.

Turning to `CN[C@@H]1C[C@H]2O[C@@](C)([C@@H]1OC)n1c3ccccc3c3c4c(c5c6ccccc6n2c5c31)C(=O)NC4` [STAUROSPORINE], the Activity with HepG2 [24] was 21.1%.

Consider `CC(C)[C@@H]1NC(=O)[C@H](C)OC(=O)[C@@H](C(C)C)NC(=O)[C@@H](C(C)C)OC(=O)[C@H](C(C)C)NC(=O)[C@H](C)OC(=O)[C@@H](C(C)C)NC(=O)[C@@H](C(C)C)OC(=O)[C@H](C(C)C)NC(=O)[C@H](C)OC(=O)[C@@H](C(C)C)NC(=O)[C@@H](C(C)C)OC1=O` [VALINOMYCIN], for which the Activity with HepG2 [25] was determined as 40.3%.
